Laboratory results from ChEMBL document CHEMBL4028913, “Discovery of Novel Potent VEGFR-2 Inhibitors Exerting Significant Antiproliferative Activity against Cancer Cell Lines” (J Med Chem, 2018).
pIC50: −log10 of the molar value. Calls of active or inactive are those of the source. The rule behind the calls is not given here.

Key:
Homo sapiens = species: Homo sapiens; assay: Inhibition of human DDR at 0.5 uM relative to control
HUVEC [1] = assay: Growth inhibition of HUVEC at 10 uM after 72 hrs by CellTiter-Glo assay relative to control; type: functional; details: Homo sapiens, read-out: GI
Method in brief: (§1)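 Cells in exponential phase seeded at 2000–4000 cells/well, then exposed 72 h at 37 °C, 5% CO2 with 0.1% final DMSO. Single-point screen at 10 μM final. […] Read-out was CellTiter-Glo luminescence.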

MDA-MB-435 [2] = assay: Growth inhibition of human MDA-MB-435 cells at 10 uM after 72 hrs by CellTiter-Glo assay relative to control; type: functional; details: MDA-MB-435, 72 h, read-out: GI; method in brief: as §1
HUVEC [3] = assay: Growth inhibition of HUVEC after 72 hrs by CellTiter-Glo assay; type: functional, cell-based; details: Homo sapiens; method in brief: as §1
MDA-MB-435 [4] = assay: Growth inhibition of human MDA-MB-435 cells after 72 hrs by CellTiter-Glo assay; type: functional, cell-based; details: MDA-MB-435, 72 h; method in brief: as §1
K562 = assay: Cytotoxicity against human K562 cells after 48 hrs by SRB assay; type: functional; details: K562, 48 h
Method in brief: (§2)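 NCI-60 panel; cells grown in RPMI 1640 with 5% FBS and 2 mM L-glutamine, plated at 5000–40 000 cells/well by doubling time, preincubated 24 h (37 °C, 5% CO2). Drug added at five concentrations, 1-log steps from 10−4 to 10−8 M, for 48 h. Fixed with TCA, stained with 0.4% SRB, absorbance read at 515 nm. Percent growth computed against time-zero and untreated controls; GI50, TGI and LC50 derived.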

SR = assay: Cytotoxicity against human SR cells after 48 hrs by SRB assay; type: functional; method in brief: as §2
EKVX = assay: Cytotoxicity against human EKVX cells after 48 hrs by SRB assay; type: functional; method in brief: as §2
NCI-H23 = assay: Cytotoxicity against human NCI-H23 cells after 48 hrs by SRB assay; type: functional; details: NCI-H23, 48 h; method in brief: as §2
NCI-H322M = assay: Cytotoxicity against human NCI-H322M cells after 48 hrs by SRB assay; type: functional; method in brief: as §2
NCI-H460 = assay: Cytotoxicity against human NCI-H460 cells after 48 hrs by SRB assay; type: functional; details: NCI-H460, 48 h; method in brief: as §2
SF-268 = assay: Cytotoxicity against human SF268 cells after 48 hrs by SRB assay; type: functional; details: SF-268, 48 h; method in brief: as §2
U-251 = assay: Cytotoxicity against human U251 cells after 48 hrs by SRB assay; type: functional; details: U-251, 48 h
Method in brief: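 NCI-60 panel, five doses at 1-log steps from 10−4 to 10−8 M. Cells grown in RPMI 1640 with 5% FBS and 2 mM L-glutamine, seeded at 5000–40 000 cells/well and preincubated 24 h. Tz plates were TCA-fixed at drug addition. Drug exposure 48 h at 37 °C, then TCA fixation, 0.4% SRB stain and absorbance at 515 nm. GI50 taken from percent growth relative to Tz and control.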

MDA-MB-435 [5] = assay: Cytotoxicity against human MDA-MB-435 cells after 48 hrs by SRB assay; type: functional; details: MDA-MB-435, 48 h; method in brief: as §2
SK-MEL-2 = assay: Cytotoxicity against human SK-MEL-2 cells after 48 hrs by SRB assay; type: functional; details: SK-MEL-2, 48 h; method in brief: as §2
OVCAR-5 = assay: Cytotoxicity against human OVCAR5 cells after 48 hrs by SRB assay; type: functional; details: OVCAR-5, 48 h; method in brief: as §2
NCI/ADR-RES [6] = assay: Cytotoxicity against human NCI-ADR-RES cells after 48 hrs by SRB assay; type: functional; method in brief: as §2
ACHN = assay: Cytotoxicity against human ACHN cells after 48 hrs by SRB assay; type: functional; method in brief: as §2
SN12C = assay: Cytotoxicity against human SN12C cells after 48 hrs by SRB assay; type: functional; method in brief: as §2
MDA-MB-231 = assay: Cytotoxicity against human MDA-MB-231 cells after 48 hrs by SRB assay; type: functional; details: MDA-MB-231, 48 h; method in brief: as §2
[7] = Potency index, ratio of sunitinib GI50 to test compound GI50 for human renal cancer cells; type: functional, Renal cancer cell
[8] = Potency index, ratio of sorafenib TGI to test compound TGI for human renal cancer cells; type: functional, Renal cancer cell
NCI/ADR-RES [9] = assay: Potency index, ratio of sunitinib GI50 to test compound GI50 for human NCI-ADR-RES cells; type: functional
Method in brief: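 GI50 is the concentration giving 50% reduction in net protein increase relative to control. Potency index is the reference-drug GI50 divided by the test-compound GI50.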

[10] = biological target: T1, Vascular endothelial growth factor receptor 2 (Homo sapiens, UniProt P35968); assay: Inhibition of VEGFR2 in human prostate cancer cells assessed as decrease in Akt activation at 10 uM relative to control
T1 sequence (P35968 whole entry): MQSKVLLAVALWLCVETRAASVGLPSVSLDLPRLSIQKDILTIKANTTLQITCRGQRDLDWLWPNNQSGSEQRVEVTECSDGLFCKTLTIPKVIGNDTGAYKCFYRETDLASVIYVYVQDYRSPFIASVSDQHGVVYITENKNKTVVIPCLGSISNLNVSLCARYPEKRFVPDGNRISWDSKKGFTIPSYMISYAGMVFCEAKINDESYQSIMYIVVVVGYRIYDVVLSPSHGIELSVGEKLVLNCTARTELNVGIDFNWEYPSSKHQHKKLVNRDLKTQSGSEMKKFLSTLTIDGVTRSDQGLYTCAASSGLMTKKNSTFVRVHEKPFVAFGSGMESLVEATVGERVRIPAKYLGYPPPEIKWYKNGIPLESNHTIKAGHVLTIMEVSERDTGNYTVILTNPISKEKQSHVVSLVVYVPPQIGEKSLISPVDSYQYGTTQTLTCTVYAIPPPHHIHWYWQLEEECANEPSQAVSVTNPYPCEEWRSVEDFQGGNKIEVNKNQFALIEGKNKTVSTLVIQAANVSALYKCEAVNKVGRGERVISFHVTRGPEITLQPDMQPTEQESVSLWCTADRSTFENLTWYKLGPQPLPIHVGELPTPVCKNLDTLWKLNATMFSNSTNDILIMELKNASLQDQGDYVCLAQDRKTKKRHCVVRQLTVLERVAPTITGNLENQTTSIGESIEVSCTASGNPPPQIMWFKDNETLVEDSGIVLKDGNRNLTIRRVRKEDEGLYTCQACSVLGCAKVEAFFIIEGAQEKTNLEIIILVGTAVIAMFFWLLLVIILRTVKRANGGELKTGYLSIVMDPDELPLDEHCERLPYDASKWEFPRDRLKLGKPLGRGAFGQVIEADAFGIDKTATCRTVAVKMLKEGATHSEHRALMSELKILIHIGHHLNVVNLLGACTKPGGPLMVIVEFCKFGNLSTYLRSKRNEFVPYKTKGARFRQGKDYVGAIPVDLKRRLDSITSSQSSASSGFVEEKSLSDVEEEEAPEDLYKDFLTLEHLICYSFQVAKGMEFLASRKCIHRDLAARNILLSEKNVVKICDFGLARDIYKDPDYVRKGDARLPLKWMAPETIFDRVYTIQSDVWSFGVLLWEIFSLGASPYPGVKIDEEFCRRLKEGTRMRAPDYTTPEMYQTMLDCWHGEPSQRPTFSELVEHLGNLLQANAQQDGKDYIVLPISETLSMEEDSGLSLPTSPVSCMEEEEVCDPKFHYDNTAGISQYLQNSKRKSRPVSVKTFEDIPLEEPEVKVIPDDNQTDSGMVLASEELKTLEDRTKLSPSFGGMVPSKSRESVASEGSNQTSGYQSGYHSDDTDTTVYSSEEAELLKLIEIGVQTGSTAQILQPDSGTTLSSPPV

[11] = biological target: Fibroblast growth factor receptor 1 (Homo sapiens) (UniProt P11362); assay: Inhibition of human FGFR1 at 0.5 uM relative to control
Fibroblast growth factor receptor 1 (Homo sapiens), sequence (P11362 22-822 limits assumed): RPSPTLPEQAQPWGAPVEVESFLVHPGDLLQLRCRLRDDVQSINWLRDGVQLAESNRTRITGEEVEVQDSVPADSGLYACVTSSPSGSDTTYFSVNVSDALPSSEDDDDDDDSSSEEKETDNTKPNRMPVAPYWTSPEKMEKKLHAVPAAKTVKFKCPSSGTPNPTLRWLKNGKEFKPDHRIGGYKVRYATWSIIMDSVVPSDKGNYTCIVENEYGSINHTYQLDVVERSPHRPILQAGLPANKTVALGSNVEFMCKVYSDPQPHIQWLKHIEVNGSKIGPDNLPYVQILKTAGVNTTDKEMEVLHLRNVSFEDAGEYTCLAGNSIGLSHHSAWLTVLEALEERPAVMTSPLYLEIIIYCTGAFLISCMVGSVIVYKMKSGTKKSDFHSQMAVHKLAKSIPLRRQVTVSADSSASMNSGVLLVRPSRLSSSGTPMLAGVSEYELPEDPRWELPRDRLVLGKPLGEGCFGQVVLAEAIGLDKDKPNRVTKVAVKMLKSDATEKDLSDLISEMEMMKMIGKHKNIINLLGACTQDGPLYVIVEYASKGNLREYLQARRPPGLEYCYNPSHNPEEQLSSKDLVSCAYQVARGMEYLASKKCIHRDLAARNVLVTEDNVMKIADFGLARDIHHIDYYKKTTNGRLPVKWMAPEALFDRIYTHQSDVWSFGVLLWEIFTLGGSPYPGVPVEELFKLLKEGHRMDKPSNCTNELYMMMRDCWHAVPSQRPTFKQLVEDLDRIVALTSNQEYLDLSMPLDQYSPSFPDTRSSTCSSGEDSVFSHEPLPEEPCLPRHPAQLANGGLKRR

[12] = biological target: Fibroblast growth factor receptor 2 (Homo sapiens) (UniProt P21802); assay: Inhibition of human FGFR2 at 0.5 uM relative to control
Fibroblast growth factor receptor 2 (Homo sapiens), sequence (P21802 22-821 limits assumed): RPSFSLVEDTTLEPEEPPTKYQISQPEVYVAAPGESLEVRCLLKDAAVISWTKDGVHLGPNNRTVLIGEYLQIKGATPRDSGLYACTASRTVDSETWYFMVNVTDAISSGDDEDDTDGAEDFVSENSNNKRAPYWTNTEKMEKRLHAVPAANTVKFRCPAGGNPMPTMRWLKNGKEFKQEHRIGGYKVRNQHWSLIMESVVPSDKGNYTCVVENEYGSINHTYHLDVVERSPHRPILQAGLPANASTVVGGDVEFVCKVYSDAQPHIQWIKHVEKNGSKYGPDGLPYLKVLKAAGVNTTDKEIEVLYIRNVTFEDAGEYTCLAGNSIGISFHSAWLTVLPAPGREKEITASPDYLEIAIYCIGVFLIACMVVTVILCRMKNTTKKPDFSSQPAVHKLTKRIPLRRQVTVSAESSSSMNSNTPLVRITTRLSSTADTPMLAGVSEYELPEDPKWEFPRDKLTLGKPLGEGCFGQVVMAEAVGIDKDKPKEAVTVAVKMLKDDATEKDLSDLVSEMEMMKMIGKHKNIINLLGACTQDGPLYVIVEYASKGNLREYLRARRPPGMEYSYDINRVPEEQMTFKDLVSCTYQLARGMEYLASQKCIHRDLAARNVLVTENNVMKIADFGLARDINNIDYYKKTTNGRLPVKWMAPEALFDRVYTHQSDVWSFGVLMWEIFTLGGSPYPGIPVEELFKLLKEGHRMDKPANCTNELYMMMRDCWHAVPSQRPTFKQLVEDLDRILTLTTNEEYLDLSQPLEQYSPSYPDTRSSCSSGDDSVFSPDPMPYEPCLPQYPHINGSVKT

[13] = biological target: Fibroblast growth factor receptor 3 (Homo sapiens) (UniProt P22607); assay: Inhibition of human FGFR3 at 0.5 uM relative to control
Fibroblast growth factor receptor 3 (Homo sapiens), sequence (P22607 23-806 limits assumed): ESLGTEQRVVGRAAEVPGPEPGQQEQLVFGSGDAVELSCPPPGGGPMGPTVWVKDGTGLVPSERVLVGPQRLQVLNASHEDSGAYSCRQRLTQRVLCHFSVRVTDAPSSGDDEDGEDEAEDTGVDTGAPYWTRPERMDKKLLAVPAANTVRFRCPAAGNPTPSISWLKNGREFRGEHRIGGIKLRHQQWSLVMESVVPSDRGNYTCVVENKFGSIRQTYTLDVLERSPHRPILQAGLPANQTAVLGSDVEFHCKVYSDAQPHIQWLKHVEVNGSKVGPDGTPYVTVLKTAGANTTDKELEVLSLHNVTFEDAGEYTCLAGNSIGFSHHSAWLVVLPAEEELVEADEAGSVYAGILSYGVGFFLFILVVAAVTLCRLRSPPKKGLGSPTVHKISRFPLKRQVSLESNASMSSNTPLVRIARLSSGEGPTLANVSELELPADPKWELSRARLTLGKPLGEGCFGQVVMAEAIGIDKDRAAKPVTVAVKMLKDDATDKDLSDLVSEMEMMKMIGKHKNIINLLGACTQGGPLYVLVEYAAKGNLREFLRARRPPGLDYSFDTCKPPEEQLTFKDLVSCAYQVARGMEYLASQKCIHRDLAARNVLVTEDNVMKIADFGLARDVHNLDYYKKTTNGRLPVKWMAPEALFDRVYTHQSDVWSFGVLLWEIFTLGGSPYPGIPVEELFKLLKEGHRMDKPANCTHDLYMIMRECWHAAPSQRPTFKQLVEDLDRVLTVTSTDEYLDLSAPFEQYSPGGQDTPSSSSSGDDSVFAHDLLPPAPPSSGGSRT

[14] = biological target: Fibroblast growth factor receptor 4 (Homo sapiens) (UniProt P22455); assay: Inhibition of human FGFR4 at 0.5 uM relative to control
Fibroblast growth factor receptor 4 (Homo sapiens), sequence (P22455 22-802 limits assumed): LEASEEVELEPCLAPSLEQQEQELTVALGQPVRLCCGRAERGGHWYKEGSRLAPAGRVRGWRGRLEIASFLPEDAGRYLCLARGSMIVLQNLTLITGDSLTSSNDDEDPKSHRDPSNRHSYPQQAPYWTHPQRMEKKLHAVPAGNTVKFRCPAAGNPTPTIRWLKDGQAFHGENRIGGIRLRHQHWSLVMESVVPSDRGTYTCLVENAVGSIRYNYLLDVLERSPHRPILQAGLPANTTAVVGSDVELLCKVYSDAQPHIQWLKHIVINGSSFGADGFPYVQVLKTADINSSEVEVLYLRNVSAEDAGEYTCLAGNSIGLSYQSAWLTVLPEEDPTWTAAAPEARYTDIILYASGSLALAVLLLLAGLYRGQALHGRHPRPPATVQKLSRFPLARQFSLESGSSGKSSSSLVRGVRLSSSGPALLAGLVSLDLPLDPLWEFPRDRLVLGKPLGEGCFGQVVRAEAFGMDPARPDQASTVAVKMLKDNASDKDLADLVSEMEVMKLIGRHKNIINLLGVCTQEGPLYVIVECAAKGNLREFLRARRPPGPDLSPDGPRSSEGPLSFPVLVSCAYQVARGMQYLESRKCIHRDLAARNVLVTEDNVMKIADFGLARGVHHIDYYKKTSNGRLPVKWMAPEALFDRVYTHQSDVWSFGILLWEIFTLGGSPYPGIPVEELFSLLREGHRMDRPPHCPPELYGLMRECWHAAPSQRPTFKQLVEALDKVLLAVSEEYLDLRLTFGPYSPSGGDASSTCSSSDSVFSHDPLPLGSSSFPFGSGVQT

[15] = biological target: Vascular endothelial growth factor receptor 1 (Homo sapiens) (UniProt P17948); assay: Inhibition of human Flt1 at 0.5 uM relative to control
[16] = biological target: Tyrosine-protein kinase HCK (Homo sapiens) (UniProt P08631); assay: Inhibition of human HCK at 0.5 uM relative to control
Tyrosine-protein kinase HCK (Homo sapiens), sequence (P08631 2-526 limits assumed): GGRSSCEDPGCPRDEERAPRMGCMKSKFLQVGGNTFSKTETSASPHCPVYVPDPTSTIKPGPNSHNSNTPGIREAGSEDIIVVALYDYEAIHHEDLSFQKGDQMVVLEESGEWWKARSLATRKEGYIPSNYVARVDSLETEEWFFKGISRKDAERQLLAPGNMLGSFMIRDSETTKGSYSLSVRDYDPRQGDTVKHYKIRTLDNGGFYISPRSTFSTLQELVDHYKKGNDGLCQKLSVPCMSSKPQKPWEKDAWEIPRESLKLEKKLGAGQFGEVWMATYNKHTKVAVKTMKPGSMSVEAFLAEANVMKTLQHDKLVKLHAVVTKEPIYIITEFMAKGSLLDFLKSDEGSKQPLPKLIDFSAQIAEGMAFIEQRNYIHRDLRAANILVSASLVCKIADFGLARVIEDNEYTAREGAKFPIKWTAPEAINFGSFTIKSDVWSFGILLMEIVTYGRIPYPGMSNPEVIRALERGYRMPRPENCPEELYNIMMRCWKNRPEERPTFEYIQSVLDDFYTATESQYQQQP

[17] = biological target: T1, Vascular endothelial growth factor receptor 2; details: at 0.5 µM
[18] = read-out: LC50 (the source's name)

With `COc1cc2ncnc(Oc3ccc(NC(=O)Nc4ccc(CN5CCOCC5)c(C(F)(F)F)c4)c4ccccc34)c2cc1OC` the inhibition (Homo sapiens) was “Active”, the inhibition of growth at 10 µM (HUVEC [1]) was 97.1% and the inhibition of growth at 10 µM (MDA-MB-435 [2]) was 98.4%. The pIC50 (HUVEC [3]) was 6.20, the pIC50 (MDA-MB-435 [4]) was 5.63 and the GI50 (K562) was under 0.01 µM. For the same compound, the TGI (K562) was 1.12 µM, the CC50 (K562; [18]) was 95.5 µM and the GI50 (SR) was 0.69 µM. The TGI (SR) was 5.37 µM, the CC50 (SR; [18]) was over 100 µM and the GI50 (EKVX) was 0.45 µM. It also gave a TGI (EKVX) of 6.46 µM, a CC50 (EKVX; [18]) of 67.6 µM and a GI50 (NCI-H23) of 0.62 µM. The TGI (NCI-H23) was 3.98 µM, the CC50 (NCI-H23; [18]) was over 100 µM and the GI50 (NCI-H322M) was 0.56 µM. It also gave a TGI (NCI-H322M) of 15.1 µM, a CC50 (NCI-H322M; [18]) of 93.3 µM and a GI50 (NCI-H460) of 1.41 µM. The TGI (NCI-H460) was 4.27 µM, the CC50 (NCI-H460; [18]) was 25.7 µM and the GI50 (SF-268) was 0.46 µM. It also gave a TGI (SF-268) of 15.8 µM, a CC50 (SF-268; [18]) of 79.4 µM and a GI50 (U-251) of 1.05 µM. The TGI (U-251) was 3.98 µM, the CC50 (U-251; [18]) was 27.5 µM and the GI50 (MDA-MB-435 [5]) was 0.37 µM. It also gave a TGI (MDA-MB-435 [5]) of 3.39 µM, a CC50 (MDA-MB-435 [5]; [18]) of 33.9 µM and a GI50 (SK-MEL-2) of 1.48 µM. The TGI (SK-MEL-2) was 13.8 µM, the CC50 (SK-MEL-2; [18]) was over 100 µM and the GI50 (OVCAR-5) was 1.07 µM. The TGI (OVCAR-5) was 10.5 µM, the CC50 (OVCAR-5; [18]) was over 100 µM and the GI50 (NCI/ADR-RES [6]) was 0.76 µM. The TGI (NCI/ADR-RES [6]) was 58.9 µM, the CC50 (NCI/ADR-RES [6]; [18]) was over 100 µM and the GI50 (ACHN) was 0.32 µM. The TGI (ACHN) was 1.62 µM, the CC50 (ACHN; [18]) was 14.1 µM and the GI50 (SN12C) was 0.29 µM. For the same compound, the TGI (SN12C) was 1.86 µM, the CC50 (SN12C; [18]) was 13.2 µM and the GI50 (MDA-MB-231) was 1.15 µM. The TGI (MDA-MB-231) was 7.94 µM, the CC50 (MDA-MB-231; [18]) was 42.7 µM and the RatioGI50 [7] was 6.8. For the same compound, the Ratio [8] was 3.2, the RatioGI50 (NCI/ADR-RES [9]) was 6.9 and the inhibition [10] was under 20%. For the same compound, the inhibition [11] was over 96%, the inhibition [12] was over 96% and the inhibition [13] was over 96%. For the same compound, the inhibition [14] was over 96%, the inhibition [15] was “Active” and the inhibition [16] was “Active”. The inhibition [17] was “Active”.
